Rows were chosen to be rich in hits. Some 4.2% of all compounds tested hit in one or more screens of this group.
UPR CHOP act = activators of apoptotic arm of unfolded protein response (CHOP); CHO-CHOP luciferase reporter, UPR activation, luminescence; percent of tunicamycin response over DMSO baseline; activation, % at 10 µM; 330,000 tested, 0.34% active; AID 449763;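 active means at 10 µM dose, activation of 40% or more, normalized to positive control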;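 further: 100% = tunicamycin at 10 µg/mL and 0% = DMSO alone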
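System: CHO CHOP reporter cells. Amount: 500 cells per well. Buffer or medium: F12 medium, 10% FBS. Compound dosing: one dose, 10 µM in 0.5% DMSO. Incubation: 6 h compound exposure at 37 °C after overnight seeding. Technique: Steady-Glo luciferase luminescence. Benchmarks: tunicamycin and DMSO controls.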
XBP1 UPR activ = adaptive UPR (XBP1) activation; CHO-XBP1 luciferase reporter, IRE1-XBP1 UPR activation, luminescence; percent of tunicamycin response, DMSO as zero; activation, % at 20 µM; 330,000 tested, 0.33% active;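 active means versus positive control, 20 µM dose yields 30% or more activation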;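 further: 100% = tunicamycin at 10 µg/mL and 0% = DMSO only wells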
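Signal: luciferase luminescence; Assay system: CHO-XBP1 luciferase reporter cells; Amount: one thousand reporter cells per well; Dosing: 20 µM single concentration, DMSO 1%; Benchmarks: high control tunicamycin 10 µg/mL final, low control DMSO vehicle only; Schedule: 6 h compound exposure at 37 °C, 5% CO2; Evaluation: percent activation relative to tunicamycin reference.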
TMEM16A act = mouse TMEM16A channel activation, primary screen; Q8BHY3; HEK293 TMEM16A/YFP-H148Q/I152L, iodide quench fluorescence; stronger effect = lower value; B-score at 10 µM; 340,000 tested, 0.3% active;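 active means fluorescence-ratio B-score plate-corrected deviation score at least 3 library SD below zero, with starting fluorescence score within 5 deviations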;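 further: channel opened by trigger with iodide after compound preincubation; score built on the fluorescence ratio of max minus min over baseline; more negative score means more quench and so TMEM16A activation or potentiation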
TMEM16A inh = mouse TMEM16A channel inhibition, primary screen | Q8BHY3 | HEK293 TMEM16A/YFP iodide influx fluorescence, ionomycin | normalized B-score (activity score, 25-100; higher = stronger inhibition) at 10 µM | 310,000 tested, 1.2% active;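 active means ratio plate-corrected score three or more library SD toward inhibition, starting fluorescence score within five deviations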;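 further: score derived from kinetic fluorescence span divided by baseline fluorescence per well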
CHOP inhibitor = blocks CHOP induction under ER stress; 220,000 tested, 3.8% active; AID 2732; inhibition, % at 10 µM; CHO-K1 CHOP-promoter luciferase, tunicamycin-induced, 15-18 h;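 active means compounds that reduced the stress-induced luciferase reporter signal by more than about 70% of percent inhibition, limit read from the data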;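 further: 0% = tunicamycin plus vehicle and 100% = wells without tunicamycin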
Hep lipid drop = hepatic lipid droplet formation modulation; AID 1656; inhibition, % at 6.5 µM; 240,000 tested, 0.4% active; AML12 mouse hepatocytes, oleate lipid droplets, BODIPY imaging;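 active means lipid droplet intensity inhibited by at least 50%, with more than 500 cells counted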
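Test system: AML12 hepatocytes (mouse); reagent: oleate loading, 100 µM; dosing: one dose, 6.5 µM compound; incubation: overnight exposure; signal: fluorescence imaging, 20x objective, two fields per well; read-out basis: % inhibition of corrected integrated BODIPY droplet signal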
TMEM16A reconf = reconfirmed blocker of mouse TMEM16A calcium-activated chloride channel; shares compounds with TMEM16A inh; HEK293 TMEM16A/YFP-H148Q, iodide quench fluorescence; ionomycin added to raise cell calcium; inhibition, % at 10 µM; 2,300 tested, 39% active; AID 652189;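 active means mean duplicate percent inhibition, scaled so buffer wells are 0 and the reference blocker 100, over three buffer SD above buffer mean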
HEK293 Ca mobil = calcium mobilization counter-screen hit for TMEM16A inhibitor series; shares compounds with TMEM16A inh; TMEM16A/YFP HEK293, Fluo4 calcium mobilization; calcium response (% of ionomycin), % at 10 µM; 2,300 tested, 2% active;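 active means duplicate-averaged calcium signal over 20% of the ionomycin maximum, relative to buffer baseline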;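 further: each well's signal is peak minus trough fluorescence divided by its pre-addition baseline; 0% = buffer wells and 100% = ionomycin wells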
Parental YFP cnt = counter-screen for TMEM16A inhibitors: effect in parental YFP-HEK293 cells; shares compounds with TMEM16A inh; YFP ratio F(max-min)/F0 at 10 µM; 2,300 tested, under 10 active; iodide YFP quench, ionomycin;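 active means yellow fluorescent protein signal ratio exceeding the buffer control mean by over 5 SD of those controls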;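 further: ratio is mean of duplicate wells from kinetic YFP trace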
ClC-1 inh = blocks the rat ClC-1 voltage-dependent chloride channel. 2,300 tested, under 10 active. CHO ClC-1-YFP, iodide influx fluorescence quench; iodide control reads 0, buffer control 100. ratio percent, % at 10 µM. shares compounds with TMEM16A inh;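 active means duplicate-mean ratio percent above the mean of iodide-only control wells, which defines zero, plus 5 of their SD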;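 further: higher percent means stronger block of ClC-1 iodide influx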
* = called active by the depositor.

Cc1nc2c(cc(Oc3ccc(S(=O)(=O)N4CCOCC4)cn3)c3ccsc32)s1 was read as UPR CHOP act 5, XBP1 UPR activ 2, TMEM16A act inactive, TMEM16A inh 25*, CHOP inhibitor 22, TMEM16A reconf inactive, HEK293 Ca mobil inactive, Parental YFP cnt -1 and ClC-1 inh -19.
`COc1ccc(C)cc1NC(=O)CSc1nnc(-c2ccc(Br)cc2)o1` gave UPR CHOP act -2, XBP1 UPR activ 0, TMEM16A act inactive, TMEM16A inh 100*, CHOP inhibitor -19, Hep lipid drop 1, TMEM16A reconf inactive, HEK293 Ca mobil inactive, Parental YFP cnt -0.92 and ClC-1 inh -24.
`CN(C)S(=O)(=O)NCCNC(=O)c1cc(OCC(F)(F)F)ccc1OCC(F)(F)F` gave UPR CHOP act -1, XBP1 UPR activ 1, TMEM16A act inactive, TMEM16A inh inactive, CHOP inhibitor 14 and Hep lipid drop 1.
For Clc1ccc(CSc2nnnn2-c2ccc3c(c2)OCO3)c(Cl)c1 the results were UPR CHOP act 1, XBP1 UPR activ -6, TMEM16A act inactive, TMEM16A inh inactive, CHOP inhibitor 36 and Hep lipid drop 3.
Screening O=C1NC(=O)/C(=C/c2ccc(-c3cc(C(=O)O)ccc3Cl)o2)S1 returned UPR CHOP act 2, XBP1 UPR activ -4, TMEM16A act inactive, TMEM16A inh inactive and Hep lipid drop 1.
For Cc1cccc(C(=O)O/N=C(\N)c2cccc([N+](=O)[O-])c2)c1 the results were UPR CHOP act 3, XBP1 UPR activ 1, TMEM16A act inactive, TMEM16A inh inactive and CHOP inhibitor -4.
Screening O=C(NC1CCCCCC1)C1CCN(C(=O)c2cccc(Cl)c2)CC1 returned UPR CHOP act 1, XBP1 UPR activ 2, TMEM16A act inactive, TMEM16A inh inactive and Hep lipid drop -5.
`Cc1ccc(-c2onc(C)c2C)cc1S(=O)(=O)N1CCOc2ccccc21` gave UPR CHOP act -1, XBP1 UPR activ -5, TMEM16A act inactive, TMEM16A inh 100*, Hep lipid drop -34, TMEM16A reconf inactive, HEK293 Ca mobil inactive, Parental YFP cnt -1.2 and ClC-1 inh -6.
Screening CCOC(=O)N1CCC(NC(=O)C(CC(C)C)NC(=O)C2CCC(C)CC2)CC1 (stereo not given) returned UPR CHOP act -1, XBP1 UPR activ 3, TMEM16A act inactive, TMEM16A inh 100*, CHOP inhibitor 67, Hep lipid drop 7, TMEM16A reconf inactive, HEK293 Ca mobil inactive, Parental YFP cnt -1.1 and ClC-1 inh -2.
For CCNC(=S)N(Cc1ccccc1)Cc1nc2ccccc2c(=O)[nH]1 the results were UPR CHOP act 2, XBP1 UPR activ 0, TMEM16A act inactive, TMEM16A inh inactive, CHOP inhibitor 2 and Hep lipid drop 9.
N#C/C(=N\Nc1ccc(F)cc1)C(=O)C1CC1 was read as UPR CHOP act 2, XBP1 UPR activ 1, TMEM16A act inactive, TMEM16A inh 25*, CHOP inhibitor -8, Hep lipid drop 5, TMEM16A reconf 26%*, HEK293 Ca mobil inactive, Parental YFP cnt -0.82 and ClC-1 inh -14.
Screening CCOC(=O)C1=C(C)NC2=C(C(=O)C(C(=O)OC)C(C)C2)C1c1ccc(OC)c(O)c1 (stereo not given) returned UPR CHOP act 1, XBP1 UPR activ 1, TMEM16A act inactive, TMEM16A inh 25*, CHOP inhibitor 19, TMEM16A reconf inactive, HEK293 Ca mobil inactive, Parental YFP cnt -0.85 and ClC-1 inh 0.
For C=C1CCN(C(CC(C)C)C(=O)OC)S(=O)(=O)c2ccccc21 (stereo not given) the results were UPR CHOP act 0, XBP1 UPR activ -4, TMEM16A act inactive, TMEM16A inh 25*, CHOP inhibitor 13, Hep lipid drop 0, TMEM16A reconf inactive, HEK293 Ca mobil inactive, Parental YFP cnt -1.2 and ClC-1 inh -4.
Screening Cc1cccc(OCCCSc2nc3ccccc3[nH]2)c1 returned UPR CHOP act 0, XBP1 UPR activ -1, TMEM16A act inactive, TMEM16A inh 100*, CHOP inhibitor 31, TMEM16A reconf 17%*, HEK293 Ca mobil inactive, Parental YFP cnt -1.1 and ClC-1 inh -8.
Screening C=C(c1ccc(O)cc1)c1ccc(O)cc1 returned UPR CHOP act 2, XBP1 UPR activ 3, TMEM16A act inactive, TMEM16A inh 100*, CHOP inhibitor 25, Hep lipid drop -7, TMEM16A reconf 24%*, HEK293 Ca mobil inactive, Parental YFP cnt -1.1 and ClC-1 inh -15.
Screening CC(C)NS(=O)(=O)c1ccc(Br)c(C(=O)OC(C)C(=O)NC2CCCCC2C)c1 (stereo not given) returned UPR CHOP act 1, XBP1 UPR activ -6, TMEM16A act inactive and TMEM16A inh inactive.
CC(=O)c1c(C)[nH]c(C(=O)CSc2nc3ccc(C)cc3[nH]2)c1C was read as UPR CHOP act 0, XBP1 UPR activ 2, TMEM16A act inactive, TMEM16A inh inactive, CHOP inhibitor 51, Hep lipid drop -3, TMEM16A reconf inactive, HEK293 Ca mobil inactive, Parental YFP cnt -0.82 and ClC-1 inh -1.
COC(=O)N/N=C/c1cn(CC(C)COc2ccccc2)c2ccccc12 (stereo not given) was read as UPR CHOP act 1, XBP1 UPR activ -3, TMEM16A act inactive, TMEM16A inh inactive, CHOP inhibitor 70 and Hep lipid drop 5.
CCO[C@@H]1OC(C(N)=O)=C[C@H](c2coc3ccccc3c2=O)[C@H]1CCCO was read as UPR CHOP act 1, XBP1 UPR activ -2, TMEM16A act inactive, TMEM16A inh 25*, CHOP inhibitor -1, Hep lipid drop 26, TMEM16A reconf inactive, HEK293 Ca mobil inactive, Parental YFP cnt -1 and ClC-1 inh -8.
For CCN(C(=O)c1cc2c(=O)[nH]c3ccc(C)cc3c2s1)c1ccccc1F the results were UPR CHOP act 0, XBP1 UPR activ 1, TMEM16A act inactive, TMEM16A inh inactive, CHOP inhibitor -36 and Hep lipid drop 0.
CC(=O)Nc1ccc(Oc2cc(C#N)c(C#N)cc2N2CCCCCC2)cc1 was read as UPR CHOP act 7, XBP1 UPR activ -1, TMEM16A act inactive, TMEM16A inh 100*, CHOP inhibitor 51, Hep lipid drop 0, TMEM16A reconf inactive, HEK293 Ca mobil inactive, Parental YFP cnt -1.1 and ClC-1 inh 4.
